In publication PMC11966289 (ACS Omega, 2025):

Assays:
[1] = test system: P. falciparum (D6 strain); test: In vitro antiplasmodial activity; type: cell-based; conditions: Plasmodium falciparum, D6, 72 h, read-out: P. falciparum (D6 strain) IC50
[2] = test system: P. falciparum (W2 strain); test: In vitro antiplasmodial activity; type: cell-based; conditions: Plasmodium falciparum, W2, 72 h, read-out: P. falciparum (W2 strain) IC50
How it was run: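 Infected erythrocytes (2% hematocrit, 2% parasitemia) in RPMI 1640 with 60 μg/mL amikacin and 10% human serum, exposed to serially diluted test compound under 90% N2/5% CO2/5% O2 at 37 °C for 72 h. Parasite LDH measured with Malstat reagent (30 min, room temperature), then NBT/PES (1 h, dark), stopped with 5% acetic acid, absorbance 650 nm. Triplicates; chloroquine/artemisinin and DMSO controls; IC50 from dose–response.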

[3] = In vitro cytotoxicity, Neutral Red assay; type: cell-based; conditions: African green monkey, Vero cells
P. berghei = test: In vivo antiplasmodial evaluation in the P. berghei-mouse malaria model; set-up: species or system P. berghei (Swiss Webster Hsd:ND4 mice); conditions: for % Parasitemia suppression day 5 / % Parasitemia suppression day 7 / MST (mean survival time) / cure (mice without parasitemia until day 28) / survival (animals survived on day 28/total): oral gavage, mice; for parasitemia suppression: day not given
[4] = 33.33 mg/kg dose, oral gavage once daily days 0, 1, 2

Row | SMILES | IC50 [1] [nM] | IC50 [2] [nM] | IC50 at 48 h [3] | also measured
1 | CCN1CCN(c2nc(C)cc(N3CCN(CCNc4ccnc5cc(Cl)ccc45)CC3)n2)CC1 [Compound 7e, 7-Chloro-N-(2-(4-(2-(4-ethylpiperazin-1-yl)-6-methylpyrimidin-4-yl)piperazin-1-yl)ethyl)quinolin-4-amine] | 21 | 16 | > 4.76 µg/mL | % Parasitemia suppression day 5 (P. berghei; 11.1 mg/kg × 3 days): 94.31%; % Parasitemia suppression day 7 (P. berghei; 11.1 mg/kg × 3 days): 41.53%; MST (mean survival time) (P. berghei; 11.1 mg/kg × 3 days): 21.4 days; cure (mice without parasitemia until day 28) (P. berghei; 11.1 mg/kg × 3 days): 0/5; survival (animals survived on day 28/total) (P. berghei; 11.1 mg/kg × 3 days): 2/5; % Parasitemia suppression day 5 (P. berghei; 33.3 mg/kg × 3 days): 100.00%; % Parasitemia suppression day 7 (P. berghei; 33.3 mg/kg × 3 days): 100.00%; MST (mean survival time) (P. berghei; 33.3 mg/kg × 3 days): 28 days; cure (mice without parasitemia until day 28) (P. berghei; 33.3 mg/kg × 3 days): 5/5; survival (animals survived on day 28/total) (P. berghei; 33.3 mg/kg × 3 days): 5/5; parasitemia suppression (P. berghei; [4]): 100%; % Parasitemia suppression day 5 (P. berghei; 100 mg/kg × 3 days): 100.00%; % Parasitemia suppression day 7 (P. berghei; 100 mg/kg × 3 days): 100.00%; MST (mean survival time) (P. berghei; 100 mg/kg × 3 days): 28 days; cure (mice without parasitemia until day 28) (P. berghei; 100 mg/kg × 3 days): 5/5
2 | Cc1cc(N2CCN(CCCNc3ccnc4cc(Cl)ccc34)CC2)nc(N2CCCCC2)n1 [Compound 7f, 7-Chloro-N-(3-(4-(6-methyl-2-(piperidin-1-yl)pyrimidin-4-yl)piperazin-1-yl)propyl) quinolin-4-amine] | 15 | 34 | > 4.76 µg/mL | –
3 | Cc1cc(N2CCN(CCCNc3ccnc4cc(Cl)ccc34)CC2)nc(N2CCOCC2)n1 [Compound 7g, 7-Chloro-N-(3-(4-(6-methyl-2-morpholinopyrimidin-4-yl)piperazin-1-yl)propyl) quinolin-4-amine] | 15 | 43 | > 4.76 µg/mL | –
4 | Cc1cc(N2CCN(CCCNc3ccnc4cc(Cl)ccc34)CC2)nc(N2CCSCC2)n1 [Compound 7h, 7-Chloro-N-(3-(4-(6-methyl-2-thiomorpholinopyrimidin-4-yl)piperazin-1-yl)propyl) quinolin-4-amine] | 18 | 50 | > 4.76 µg/mL | –
5 | Cc1cc(N2CCN(CCCNc3ccnc4cc(Cl)ccc34)CC2)nc(N2CCCC2)n1 [Compound 7i, 7-Chloro-N-(3-(4-(6-methyl-2-(pyrrolidin-1-yl)pyrimidin-4-yl)piperazin-1-yl)propyl) quinolin-4-amine] | 12 | 19 | > 4.76 µg/mL | % Parasitemia suppression day 5 (P. berghei; 11.1 mg/kg × 3 days): 100.00%; % Parasitemia suppression day 7 (P. berghei; 11.1 mg/kg × 3 days): 100.00%; MST (mean survival time) (P. berghei; 11.1 mg/kg × 3 days): 27 days; cure (mice without parasitemia until day 28) (P. berghei; 11.1 mg/kg × 3 days): 3/5; survival (animals survived on day 28/total) (P. berghei; 11.1 mg/kg × 3 days): 4/5; % Parasitemia suppression day 5 (P. berghei; 33.3 mg/kg × 3 days): 100.00%; % Parasitemia suppression day 7 (P. berghei; 33.3 mg/kg × 3 days): 100.00%; MST (mean survival time) (P. berghei; 33.3 mg/kg × 3 days): 28 days; cure (mice without parasitemia until day 28) (P. berghei; 33.3 mg/kg × 3 days): 5/5; survival (animals survived on day 28/total) (P. berghei; 33.3 mg/kg × 3 days): 5/5; parasitemia suppression (P. berghei; [4]): 100%; % Parasitemia suppression day 5 (P. berghei; 100 mg/kg × 3 days): 100.00%; % Parasitemia suppression day 7 (P. berghei; 100 mg/kg × 3 days): 100.00%; MST (mean survival time) (P. berghei; 100 mg/kg × 3 days): 22.8 days; survival (animals survived on day 28/total) (P. berghei; 100 mg/kg × 3 days): 5/5; parasitemia suppression (P. berghei; at all doses (11.1, 33.3, and 100.0 mg/kg)): 100%
6 | CCN1CCN(c2nc(C)cc(N3CCN(CCCNc4ccnc5cc(Cl)ccc45)CC3)n2)CC1 [Compound 7j, 7-Chloro-N-(3-(4-(2-(4-ethylpiperazin-1-yl)-6-methylpyrimidin-4-yl)piperazin-1-yl)propyl)quinolin-4-amine] | 19 | 20 | > 4.76 µg/mL | –
7 | Cc1cc(N2CCN(CCCNc3ccnc4cc(Cl)ccc34)CC2)nc(N2CCN(C)CC2)n1 [Compound 7k, 7-Chloro-N-(3-(4-(6-methyl-2-(4-methylpiperazin-1-yl)pyrimidin-4-yl)piperazin-1-yl)propyl)quinolin-4-amine] | 19 | 22 | > 4.76 µg/mL | –
8 | Clc1ccc2c(NCCCN3CCN(c4ccnc(N5CCCCC5)n4)CC3)ccnc2c1 [Compound 7l, 7-Chloro-N-(3-(4-(2-(piperidin-1-yl)pyrimidin-4-yl)piperazin-1-yl)propyl)quinolin-4-amine] | 14 | 31 | > 4.76 µg/mL | –
9 | Clc1ccc2c(NCCCN3CCN(c4ccnc(N5CCOCC5)n4)CC3)ccnc2c1 [Compound 7m, 7-Chloro-N-(3-(4-(2-morpholinopyrimidin-4-yl)piperazin-1-yl)propyl)quinolin-4-amine] | 20 | 34 | > 4.76 µg/mL | –
10 | Clc1ccc2c(NCCCN3CCN(c4ccnc(N5CCSCC5)n4)CC3)ccnc2c1 [Compound 7n, 7-Chloro-N-(3-(4-(2-thiomorpholinopyrimidin-4-yl)piperazin-1-yl)propyl)quinolin-4-amine] | 4080 | > 9830 | > 4.76 µg/mL | –
11 | CCN1CCN(c2nccc(N3CCN(CCCNc4ccnc5cc(Cl)ccc45)CC3)n2)CC1 [Compound 7p, 7-Chloro-N-(3-(4-(2-(4-ethylpiperazin-1-yl)pyrimidin-4-yl)piperazin-1-yl)propyl) quinolin-4-amine] | 13 | 20 | > 4.76 µg/mL | –
12 | CN1CCN(c2nccc(N3CCN(CCCNc4ccnc5cc(Cl)ccc45)CC3)n2)CC1 [Compound 7q, 7-Chloro-N-(3-(4-(2-(4-methylpiperazin-1-yl)pyrimidin-4-yl)piperazin-1-yl)propyl) quinolin-4-amine] | 14 | 17 | > 4.76 µg/mL | –
13 | COc1cccc2c1C(=O)c1c(O)c3c(c(O)c1C2=O)C[C@@](O)(C(=O)CO)C[C@@H]3O[C@H]1C[C@H](N)[C@H](O)[C@H](C)O1 [doxorubicin, reference compound] | – | – | 8.6 ± 0.4 µM | –
